From ChEMBL document CHEMBL3297718, “Ultrasound-assisted one-pot four-component synthesis of novel 2-amino-3-cyanopyridine derivatives bearing 5-imidazopyrazole scaffold and their biological broadcast” (Eur J Med Chem, 2014)
In brackets after ≈: the same amount, converted by molar mass.

What was measured:
[1] = system: Mycobacterium tuberculosis; assay: Antitubercular activity against Mycobacterium tuberculosis H37Rv; format: functional
Summary of the method: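 M. tuberculosis H37Rv was grown on Lowenstein–Jensen medium with compound at a single concentration of 250, and compared against control tubes of medium alone with the organism. Results are given as % inhibition, and the concentration giving complete inhibition of colonies was taken as the active concentration.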

Vibrio cholerae = assay: Antimicrobial activity against Vibrio cholerae MTCC 3906 by broth microdilution method; format: functional
[2] = Antioxidant activity assessed as ferric ion reducing activity using fe3+-TPTZ at 200 mg/ml measured as ascorbic acid per 100 g sample by FRAP assay; format: physicochemical
Summary of the method: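 FRAP assay, modified Benzie–Strain. Reagent combined TPTZ in 40 mM HCl, aqueous FeCl₃·6H₂O and acetate buffer at pH 3.6. Sample solution was mixed with 3 mL reagent and incubated 25 min at 37 °C. Fe(II)–TPTZ absorbance was read at 593 nm against an ascorbic acid standard. Results are given as ascorbic equivalents, mmol/100 g compound.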

[3] = system: Mycobacterium tuberculosis; assay: Antitubercular activity against Mycobacterium tuberculosis H37Rv at 250 ug/ml; format: functional
Candida albicans = assay: Antimicrobial activity against Candida albicans MTCC 227 by broth microdilution method; format: functional
Summary of the method: (§1)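 Broth microdilution following NCCLS. Compounds were diluted in 2% DMSO in water. Fungi were grown in Sabouraud dextrose broth. Inoculum was set to 10⁸ CFU mL⁻¹ by turbidity. A primary serial-dilution screen was followed by a secondary set of lower dilutions for primary actives. Tubes were incubated at 37 °C, with growth noted at 24 and 48 h. MIC was the highest dilution preventing turbidity after spot subculture.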

Streptococcus pneumoniae = assay: Antimicrobial activity against Streptococcus pneumoniae MTCC 1936 by broth microdilution method; format: functional
Bacillus subtilis = assay: Antimicrobial activity against Bacillus subtilis MTCC 441 by broth microdilution method; format: functional; summary of the method: as §1
Aspergillus fumigatus = assay: Antimicrobial activity against Aspergillus fumigatus MTCC 3008 by broth microdilution method; format: functional; summary of the method: as §1
Escherichia coli = assay: Antimicrobial activity against Escherichia coli MTCC 443 by broth microdilution method; format: functional; summary of the method: as §1
Clostridium tetani = assay: Antimicrobial activity against Clostridium tetani MTCC 449 by broth microdilution method; format: functional
Salmonella typhi = assay: Antimicrobial activity against Salmonella typhi MTCC 98 by broth microdilution method; format: functional, Salmonella enterica subsp. enterica serovar Typhi; conditions: Salmonella enterica

Structure (SMILES) | MIC [1] [µg/mL] | MIC (Vibrio cholerae) [µg/mL] | Activity [2] [mmol] | inhibition at 250 µg/mL [3] [%] | MIC (Candida albicans) [µg/mL] | MIC (Streptococcus pneumoniae) [µg/mL] | MIC (Bacillus subtilis) [µg/mL] | MIC (Aspergillus fumigatus) [µg/mL] | MIC (Escherichia coli) [µg/mL] | MIC (Clostridium tetani) [µg/mL] | MIC (Salmonella typhi) [µg/mL]
Cc1nn(-c2ccccc2)c(-n2ccnc2)c1C=O | 100 (≈ 396 µM) | 250 (≈ 991 µM) | 242.88 | 91 | > 1000 | 500 (≈ 1980 µM) | 250 (≈ 991 µM) | > 1000 | 100 (≈ 396 µM) | 250 (≈ 991 µM) | 125 (≈ 495 µM)
Cc1cn(-c2c(C=O)c(C)nn2-c2ccccc2)cn1 |  | 250 (≈ 939 µM) | 213.24 | 65 | 250 (≈ 939 µM) | 500 (≈ 1880 µM) | 100 (≈ 376 µM) | 500 (≈ 1880 µM) | 250 (≈ 939 µM) | 150 (≈ 563 µM) | 200 (≈ 751 µM)
Cc1nn(-c2ccccc2)c(-n2ccnc2)c1-c1cc(-c2ccccc2)nc(N)c1C#N |  | 250 (≈ 599 µM) | 427.08 | 25 | 1000 (≈ 2400 µM) | 250 (≈ 599 µM) | 200 (≈ 479 µM) | 1000 (≈ 2400 µM) | 250 (≈ 599 µM) | 250 (≈ 599 µM) | 200 (≈ 479 µM)
Cc1cn(-c2c(-c3cc(-c4ccccc4)nc(N)c3C#N)c(C)nn2-c2ccccc2)cn1 |  | 200 (≈ 463 µM) | 401.81 | 84 | > 1000 | 500 (≈ 1160 µM) | 100 (≈ 232 µM) | > 1000 | 200 (≈ 463 µM) | 500 (≈ 1160 µM) | 250 (≈ 579 µM)
Cc1nn(-c2ccccc2)c(-n2ccnc2)c1-c1cc(-c2ccc(-c3ccccc3)cc2)nc(N)c1C#N |  | 500 (≈ 1010 µM) | 497.1 | 45 | 500 (≈ 1010 µM) | 500 (≈ 1010 µM) | 500 (≈ 1010 µM) | 500 (≈ 1010 µM) | 100 (≈ 203 µM) | 250 (≈ 507 µM) | 125 (≈ 253 µM)
Cc1cn(-c2c(-c3cc(-c4ccc(-c5ccccc5)cc4)nc(N)c3C#N)c(C)nn2-c2ccccc2)cn1 |  | 100 (≈ 197 µM) | 495.9 | 23 | 500 (≈ 985 µM) | 125 (≈ 246 µM) | 250 (≈ 493 µM) | 500 (≈ 985 µM) | 250 (≈ 493 µM) | 250 (≈ 493 µM) | 200 (≈ 394 µM)
Cc1nn(-c2ccccc2)c(-n2ccnc2)c1-c1cc(-c2ccc(Cl)cc2)nc(N)c1C#N |  | 500 (≈ 1110 µM) | 490.33 | 16 | 1000 (≈ 2210 µM) | 100 (≈ 221 µM) | 500 (≈ 1110 µM) | 500 (≈ 1110 µM) | 62.5 (≈ 138 µM) | 500 (≈ 1110 µM) | 200 (≈ 443 µM)
Cc1cn(-c2c(-c3cc(-c4ccc(Cl)cc4)nc(N)c3C#N)c(C)nn2-c2ccccc2)cn1 |  | 250 (≈ 537 µM) | 404.8 | 22 | 1000 (≈ 2150 µM) | 200 (≈ 429 µM) | 500 (≈ 1070 µM) | 500 (≈ 1070 µM) | 200 (≈ 429 µM) | 500 (≈ 1070 µM) | 250 (≈ 537 µM)
Cc1nn(-c2ccccc2)c(-n2ccnc2)c1-c1cc(-c2ccc(Br)cc2)nc(N)c1C#N |  | 200 (≈ 403 µM) | 67.63 | 37 | 500 (≈ 1010 µM) | 200 (≈ 403 µM) | 200 (≈ 403 µM) | 500 (≈ 1010 µM) | 100 (≈ 201 µM) | 200 (≈ 403 µM) | 200 (≈ 403 µM)
Cc1cn(-c2c(-c3cc(-c4ccc(Br)cc4)nc(N)c3C#N)c(C)nn2-c2ccccc2)cn1 |  | 250 (≈ 490 µM) | 70.61 | 84 | 1000 (≈ 1960 µM) | 250 (≈ 490 µM) | 62.5 (≈ 122 µM) | > 1000 | 500 (≈ 980 µM) | 100 (≈ 196 µM) | 500 (≈ 980 µM)
Cc1nn(-c2ccccc2)c(-n2ccnc2)c1-c1cc(-c2ccc(F)cc2)nc(N)c1C#N |  | 200 (≈ 459 µM) | 405.2 | 15 | 1000 (≈ 2300 µM) | 200 (≈ 459 µM) | 200 (≈ 459 µM) | 1000 (≈ 2300 µM) | 500 (≈ 1150 µM) | 500 (≈ 1150 µM) | 500 (≈ 1150 µM)
Cc1cn(-c2c(-c3cc(-c4ccc(F)cc4)nc(N)c3C#N)c(C)nn2-c2ccccc2)cn1 |  | 100 (≈ 222 µM) | 392.66 | 62 | > 1000 | 100 (≈ 222 µM) | 500 (≈ 1110 µM) | 1000 (≈ 2220 µM) | 500 (≈ 1110 µM) | 250 (≈ 556 µM) | 250 (≈ 556 µM)
COc1ccc(-c2cc(-c3c(C)nn(-c4ccccc4)c3-n3ccnc3)c(C#N)c(N)n2)cc1 | 62.5 (≈ 140 µM) | 200 (≈ 447 µM) | 400.22 | 94 | > 1000 | 125 (≈ 279 µM) | 100 (≈ 223 µM) | 1000 (≈ 2230 µM) | 125 (≈ 279 µM) | 200 (≈ 447 µM) | 200 (≈ 447 µM)
COc1ccc(-c2cc(-c3c(C)nn(-c4ccccc4)c3-n3cnc(C)c3)c(C#N)c(N)n2)cc1 |  | 62.5 (≈ 135 µM) | 178.82 | 56 | 500 (≈ 1080 µM) | 100 (≈ 217 µM) | 250 (≈ 542 µM) | 1000 (≈ 2170 µM) | 125 (≈ 271 µM) | 250 (≈ 542 µM) | 250 (≈ 542 µM)
Cc1nn(-c2ccccc2)c(-n2ccnc2)c1-c1cc(-c2ccco2)nc(N)c1C#N | 25 (≈ 61.4 µM) | 100 (≈ 245 µM) | 456.32 | 96 | 500 (≈ 1230 µM) | 100 (≈ 245 µM) | 100 (≈ 245 µM) | > 1000 | 250 (≈ 614 µM) | 150 (≈ 368 µM) | 100 (≈ 245 µM)
Cc1cn(-c2c(-c3cc(-c4ccco4)nc(N)c3C#N)c(C)nn2-c2ccccc2)cn1 | 100 (≈ 237 µM) | 200 (≈ 475 µM) | 397.24 | 92 | > 1000 | 250 (≈ 593 µM) | 500 (≈ 1190 µM) | > 1000 | 250 (≈ 593 µM) | 500 (≈ 1190 µM) | 200 (≈ 475 µM)
Cc1nn(-c2ccccc2)c(-n2ccnc2)c1-c1cc(-c2cccs2)nc(N)c1C#N |  | 62.5 (≈ 148 µM) | 205.48 | 41 | > 1000 | 100 (≈ 236 µM) | 200 (≈ 472 µM) | 500 (≈ 1180 µM) | 500 (≈ 1180 µM) | 200 (≈ 472 µM) | 500 (≈ 1180 µM)
Cc1cn(-c2c(-c3cc(-c4cccs4)nc(N)c3C#N)c(C)nn2-c2ccccc2)cn1 |  | 100 (≈ 229 µM) | 422.3 | 23 | > 1000 | 100 (≈ 229 µM) | 500 (≈ 1140 µM) | > 1000 | 250 (≈ 571 µM) | 500 (≈ 1140 µM) | 250 (≈ 571 µM)
Cc1nn(-c2ccccc2)c(-n2ccnc2)c1-c1cc(-c2cc3ccccc3oc2=O)nc(N)c1C#N |  |  | 401.22 |  | 500 (≈ 1030 µM) | 100 (≈ 206 µM) | 500 (≈ 1030 µM) | 1000 (≈ 2060 µM) | 200 (≈ 412 µM) |  | 
Cc1cn(-c2c(-c3cc(-c4cc5ccccc5oc4=O)nc(N)c3C#N)c(C)nn2-c2ccccc2)cn1 |  |  | 433.44 |  | 250 (≈ 500 µM) | 100 (≈ 200 µM) | 200 (≈ 400 µM) | 500 (≈ 1000 µM) | 250 (≈ 500 µM) |  | 
Cc1cn(-c2c(-c3cc(-c4ccc5c(c4)OC(C)(C)O5)nc(N)c3C#N)c(C)nn2-c2ccccc2)cn1 |  | 500 (≈ 993 µM) | 384.91 | 78 | 1000 (≈ 1990 µM) | 500 (≈ 993 µM) | 250 (≈ 496 µM) | 1000 (≈ 1990 µM) | 125 (≈ 248 µM) | 500 (≈ 993 µM) | 62.5 (≈ 124 µM)
CC1(C)S[C@@H]2[C@H](NC(=O)[C@H](N)c3ccccc3)C(=O)N2[C@H]1C(=O)O [AMPICILLIN] |  | 100 (≈ 286 µM) |  |  |  | 100 (≈ 286 µM) | 250 (≈ 715 µM) |  | 100 (≈ 286 µM) | 250 (≈ 715 µM) | 100 (≈ 286 µM)
COC1=CC(=O)C[C@@H](C)[C@]12Oc1c(Cl)c(OC)cc(OC)c1C2=O [GRISEOFULVIN] |  |  |  |  | 500 (≈ 1420 µM) |  |  | 100 (≈ 283 µM) |  |  | 
NNC(=O)c1ccncc1 [ISONIAZID] | 0.2 (≈ 1.46 µM) |  |  |  |  |  |  |  |  |  | 
CO[C@H]1/C=C/O[C@@]2(C)Oc3c(C)c(O)c4c(O)c(c(/C=N/N5CCN(C)CC5)c(O)c4c3C2=O)NC(=O)/C(C)=C\C=C\[C@H](C)[C@H](O)[C@@H](C)[C@@H](O)[C@@H](C)[C@H](OC(C)=O)[C@@H]1C [RIFAMPIN] | 0.15 (≈ 0.182 µM) |  |  | 98 |  |  |  |  |  |  | 
